These entries were drawn from the full list.
Apaf1 activ = activators of human Apaf-1 apoptosome, primary screen, biochemical, DEVD-Rh110 fluorescence, uHTS | Apoptotic protease-activating factor 1 (Homo sapiens), O14727 | Apaf-1 apoptosome caspase-3 activation; active compounds read low | activity change, negative = activation, % at 20 µM | hit rate 0.31% among 330,000 | AID 489031, 2010;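 active = activity change at or below -40% at 20 µM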
Target sequence (O14727 whole entry, looked up): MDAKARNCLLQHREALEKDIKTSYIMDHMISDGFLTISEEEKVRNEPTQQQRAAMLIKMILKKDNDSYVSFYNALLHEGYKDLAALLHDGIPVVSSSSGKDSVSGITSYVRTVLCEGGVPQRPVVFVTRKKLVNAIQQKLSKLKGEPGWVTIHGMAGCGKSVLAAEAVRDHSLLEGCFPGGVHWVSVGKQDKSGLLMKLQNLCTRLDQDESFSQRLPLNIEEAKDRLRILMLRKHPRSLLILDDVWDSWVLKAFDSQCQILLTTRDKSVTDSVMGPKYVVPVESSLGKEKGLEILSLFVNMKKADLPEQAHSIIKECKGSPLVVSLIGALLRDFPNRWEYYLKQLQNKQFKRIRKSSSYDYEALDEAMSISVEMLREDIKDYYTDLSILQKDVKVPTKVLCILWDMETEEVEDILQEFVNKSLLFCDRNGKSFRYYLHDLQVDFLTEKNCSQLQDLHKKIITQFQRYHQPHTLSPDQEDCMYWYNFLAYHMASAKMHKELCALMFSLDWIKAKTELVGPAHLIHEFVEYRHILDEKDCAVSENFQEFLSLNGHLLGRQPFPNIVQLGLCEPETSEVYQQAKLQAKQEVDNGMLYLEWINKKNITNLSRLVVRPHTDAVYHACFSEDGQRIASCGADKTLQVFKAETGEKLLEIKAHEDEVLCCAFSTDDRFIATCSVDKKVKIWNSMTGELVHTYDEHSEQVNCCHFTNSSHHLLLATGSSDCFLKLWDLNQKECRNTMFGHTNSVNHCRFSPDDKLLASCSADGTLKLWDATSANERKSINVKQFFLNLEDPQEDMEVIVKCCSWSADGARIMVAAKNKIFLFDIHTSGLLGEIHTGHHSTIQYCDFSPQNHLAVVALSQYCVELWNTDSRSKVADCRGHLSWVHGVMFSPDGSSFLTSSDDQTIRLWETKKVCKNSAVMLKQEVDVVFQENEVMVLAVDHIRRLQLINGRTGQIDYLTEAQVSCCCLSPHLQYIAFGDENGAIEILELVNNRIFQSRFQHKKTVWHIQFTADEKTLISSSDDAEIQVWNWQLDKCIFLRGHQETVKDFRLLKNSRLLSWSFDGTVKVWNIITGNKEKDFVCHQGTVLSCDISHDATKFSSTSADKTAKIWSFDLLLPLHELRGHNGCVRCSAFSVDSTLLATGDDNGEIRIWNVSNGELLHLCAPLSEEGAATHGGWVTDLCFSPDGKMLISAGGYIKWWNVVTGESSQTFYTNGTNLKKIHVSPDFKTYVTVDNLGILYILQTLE
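Schedule: 30 min preincubation, 50 min reaction, room temperature / System: biochemical Apaf-1 apoptosome reconstitution / Medium: 20 mM HEPES pH 7.5 with CHAPS, BSA / Evaluation: Caspase-3 cleavage activity downstream of Apaf-1 activation / Detection: Caspase-3-released Rh110 fluorescence, 540 nm emission, 480 nm excitation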
Rh110 act interf = Rh110 fluorescence interference by putative Apaf-1 activators, confirmation, artefact control for Apaf-1 activator project, biochemical, 20 µM; shares compounds with Apaf1 activ; 980 tested, under 10 active; quenched caspase reaction, Ex480/Em540; fluorescence interference (activity change), % at 20 µM, hits read low; AID 504616, 2011;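 active = mean activity change at or below -40% when tested at 20 µM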
Apaf-1 act conf = Apaf-1 activators, single-dose retest, confirmation, biochemical, fluorescence, DEVD-Rh110, 20 µM. hit rate 5% among 980. shares compounds with Apaf1 activ. activity change, negative = activation, % at 20 µM. reconstituted apoptosome caspase-3 activity; active compounds read low;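 active = mean activity change at or below -40%, meaning activation of 40% or more, at 20 µM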
Apaf1 act interf = fluorescence interference of Apaf-1 activator hits, dose response, artefact control for Apaf-1 activator project. shares compounds with Apaf1 activ. fluorescence interference counterscreen, Apaf-1 activator assay. EC50, µM. 55 tested, under 10 active; call rule not given here
Numbers stand for hits; i = inactive; nt = no result given.

SMILES | Apaf1 activ | Rh110 act interf | Apaf-1 act conf | others
C#CCOCCOCCOCCNc1nc(N2CCN(C(=O)CCCCCCCCCCNC(=O)[C@H](CCCCN)n3cc(CCO)nn3)CC2)nc(N2CCN(C(=O)CCCCCCCCCCNC(=O)[C@H](CCCCN)n3cc(CCCC(=O)O)nn3)CC2)n1 | i | nt | nt
COc1ccc(C(=O)COC(=O)CCCN=C2NS(=O)(=O)c3ccccc32)c(OC)c1 | i | nt | nt
O=C1c2ccccc2-c2nnc(-c3ccc(F)cc3)cc21 | i | nt | nt
COc1ccc(CC2=CC(=O)c3ccccc3C2=O)cc1 | i | nt | nt
COc1ccc(NS(=O)(=O)c2cc(C(=O)N3CCC3)ccc2C)cc1 | i | nt | nt
NC(=O)[C@H](Cc1cc2ccccc2s1)NC(=O)[C@@H]1CC2(CC(c3cccc(NC(=O)[C@@H]4CCC(=O)N4)c3)=NO2)CN1C(=O)/C=C/c1c(F)cccc1Cl (stereo partly specified) | i | nt | nt
Cc1ccc(NC(=O)Nc2nnc(CSCCOc3ccc(Cl)cc3)s2)cc1 | -253 | i | i
COc1ccccc1N=Nc1ccc(O)c2ncccc12 | i | nt | nt
COCCCNC(=O)c1c(N)n(-c2ccccc2)c2nc3ccccc3nc12 | i | nt | nt
C#CCOCCOCCOCCNc1nc(N2CCN(C(=O)CCCCCCCCCCNC(=O)[C@@H](CCSC)n3cc(CCO)nn3)CC2)nc(N2CCN(C(=O)CCCCCCCCCCNC(=O)[C@H](CO)n3cc(CCCCCN)nn3)CC2)n1 | i | nt | nt
O=C1Nc2ccccc2N2CCCC12 (stereo unspecified) | i | nt | nt
CCOC(=O)C1CCN(S(=O)(=O)c2ccc3c4c2CC(=O)N4CC(C)S3)CC1 (stereo unspecified) | i | nt | nt
C#CCOCCOCCOCCNc1nc(N2CCN(C(=O)CCCCCCCCCCNC(=O)[C@H](CCCCN)n3cc(C)nn3)CC2)nc(N2CCN(C(=O)CCCCCCCCCCNC(=O)[C@H](CCCN=C(N)N)n3cc(C[C@@H](C)CC)nn3)CC2)n1 | i | nt | nt
Cc1ccc(Sc2cc(Cl)nc(N)n2)cc1 | -387 | i | i
C=CCC[C@@H](Cc1ccc(F)cc1)C(=O)OC[C@@H]1CCCN1C(=O)[C@H](CC=C)CC(=O)N[C@H](CO)Cc1ccccc1 | i | nt | nt
CC(C)=CCc1c(O)c(CC=C(C)C)c2c(c1O)C(=O)CC(c1ccc(O)cc1)O2 (stereo unspecified) | -150 | i | i
CCN1CCN(c2ccc(NC(=O)c3cc4ccccc4cc3OC)cc2C)CC1 | i | nt | nt
CCOC(=O)c1ccc(NC(=S)NC(=O)c2nn(CC)cc2Br)cc1 | -51 | i | i
O=C(c1ccc(S(=O)(=O)N2CCCC2)cc1)N(c1ccccc1)C1C=CS(=O)(=O)C1 (stereo unspecified) | -56.1 | i | i
O=C1C(=O)c2ccc(-c3ccccc3)cc2-c2ccccc21 | i | nt | nt
Cc1occc1C(=O)Nc1ccc2ccccc2c1 | -351 | i | i
CCc1ccc(N=C2NC(=O)/C(=C/c3cc(Br)c(OCC(=O)O)c(OC)c3)S2)cc1 | -99.4 | i | -66.8 | Apaf1 act interf=i
CC1=NN(c2ccc(C(F)(F)F)cn2)C(=O)C1 | i | nt | nt
O=c1[nH]c(=O)n(C2CCCCCC2)c(O)c1C=NCc1ccc(F)cc1 | i | nt | nt
Cc1coc2c1C(=O)C(=O)c1c-2ccc2c(C)cccc12 | i | nt | nt
SMILES | Apaf1 activ | Rh110 act interf | Apaf-1 act conf | others
CCCCCCSc1ccc(-c2nc3cnccn3c2NCCCC)cc1 | i | nt | nt
Cc1[nH]n(-c2ccccc2)c(=O)c1C(C[N+](=O)[O-])c1ccccc1Cl (stereo unspecified) | i | nt | nt
CC(C)(C(=O)O)c1ccc([C@H](O)CCCN2CCC(C(O)(c3ccccc3)c3ccccc3)CC2)cc1 | -114 | i | i
O=C(Nc1ccccc1)Oc1ccc[nH]c1=O | i | nt | nt
CCCCCc1cc(=O)oc2c(C(CCN3CCCC3)c3cc(OC)c(OC)c(OC)c3)c(OC)cc(OC)c12 (stereo unspecified) | i | nt | nt
CCCCCCCCCCOC(=O)Cn1c(COc2ccc(Cl)cc2)[n+](C)c2ccccc21 | i | nt | nt
C/C(=N\NC(=O)c1ccccc1)c1ccc(NC(=O)c2cccs2)cc1 | -143 | i | i
COc1ccnc(Oc2ccc(F)cc2)c1C#N | -47 | i | i
CC(N=Cc1cccc(O)c1O)c1ccccc1 (stereo unspecified) | i | nt | nt
O=C1C(=O)N(CCN2CCOCC2)C(c2ccc([N+](=O)[O-])cc2)/C1=C(/O)c1ccc2c(c1)OCO2 (stereo unspecified) | -319.2 | i | i
O=C1C(Cl)=C(NCCCO)C(=O)c2ccccc21 | i | nt | nt
O=C(NNc1cc(N2CCCC2)nc(N2CCCC2)n1)c1ccc([N+](=O)[O-])cc1 | i | nt | nt
Cc1noc(C)c1C(=O)Nc1ccc(F)cc1F | -71 | i | i
CCOC(=O)N1CCC(Nc2c(-c3ccc(C)c(C)c3)c(=O)c2=O)CC1 | -202 | i | i
CC(=O)Nc1cc(OC(C)=O)c2nonc2c1OC(C)=O | i | nt | nt
COC(=O)C1(C)CCc2cc(OC)ccc2C1=O (stereo unspecified) | -81 | i | i
CC[n+]1c(/C=C/N(C)c2ccccc2)n(-c2ccccc2)c2ccc(-c3nc4ccccc4s3)cc21 | i | nt | nt
Cc1ccc2c(c1)C(=O)CC(O)(C(F)F)O2 (stereo unspecified) | -71 | i | i
C[C@H](CCC(=O)NCC(=O)O)[C@H]1CC[C@H]2[C@@H]3[C@H](O)C[C@@H]4C[C@H](O)CC[C@]4(C)[C@H]3C[C@H](O)[C@]12C | i | nt | nt
CC1=NN(c2ccc(N)cc2)C(=O)C1 | i | nt | nt
O=C(/C=C/c1ccc([N+](=O)[O-])cc1)/C=C/c1ccco1 | i | nt | nt
O=C1Cc2cc([N+](=O)[O-])ccc2N1c1c(Cl)cccc1Cl | i | nt | nt
CN1C(=O)c2cccc3c(S(=O)(=O)NCc4ccco4)ccc1c23 | i | nt | nt
O=C1c2ccccc2[C@@H]2C[C@@H](O)[C@H](Nc3cccc4ccccc34)CCN12 | i | nt | nt
COCCCC/C(=N\OCCN)c1ccc(C(F)(F)F)cc1 | i | nt | nt
SMILES | Apaf1 activ | Rh110 act interf | Apaf-1 act conf | others
CCc1cc[n+](C2=C([O-])c3ccccc3C(=O)/C2=N\S(=O)(=O)c2cccs2)cc1 | i | nt | nt
O=C(CSc1nnc(-c2ccc(F)cc2)n1CC1CCCO1)NCc1ccco1 (stereo unspecified) | i | nt | nt
COc1ccc(C[C@H]2CN3C(=NC[C@@H]3Cc3ccccc3)N2CCNC(=O)c2ccc(C)c(Br)c2)cc1 | i | nt | nt
O=C(CSc1ccc2c(c1)OCCO2)Nc1ccc2c(c1)OCO2 | -578 | i | i
CC1(C)Cc2c(sc3nc(N/N=C/c4ccccc4)[nH]c(=O)c23)CO1 | -236 | i | i
Cc1ccccc1NC1=C/C(=N\S(=O)(=O)c2ccc(C(=O)O)cc2)c2ccccc2C1=O | i | nt | nt
Cc1ccc(N(CC(=O)N/N=C/c2ccc(OC3CSC3)cc2)S(=O)(=O)c2ccccc2)c(C)c1 | i | nt | nt
CCOC(=O)c1ccc(NC(=O)c2nn(C)cc2Br)cc1 | -148 | i | i

High-throughput results as filed in PubChem.
